Data from ChEMBL document CHEMBL1143684, “Exploring the structure-activity relationship of the ethylamine portion of 3-iodothyronamine for rat and mouse trace amine-associated receptor 1” (J Med Chem, 2007).
pEC50: −log10 of the molar value.

Experiments:
Assay type in all cases: functional, cell-based
[1] = target: Trace amine-associated receptor 1 (Mus musculus) (UniProt Q923Y8); test: Efficacy at mouse TAAR1 expressed in HEK293 cells assessed as stimulation of cAMP production at 10 uM relative to 3-iodothyronamine
[2] = target: Trace amine-associated receptor 1 (Mus musculus, UniProt Q923Y8); test: Activity at mouse TAAR1 expressed in HEK293 cells assessed as cAMP production
How it was run: (§1)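 HEK293 cells stably expressing rat or mouse TAAR1, kept in fresh medium ≥2 h, harvested in KRH, preincubated 20-30 min with 200 µM IBMX. Cells boiled 20 min in acetate buffer. cAMP in cleared lysate read by EFC luminescence kit (18 h dark). Responses given as % of T1AM. EC50 from concentration-response fit, mean ± SEM of N independent triplicate runs.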

[3] = target: Trace amine-associated receptor 1 (Rattus norvegicus, UniProt Q923Y9); test: Activity at rat TAAR1 expressed in HEK293 cells assessed as cAMP production; how it was run: as §1
[4] = target: Trace amine-associated receptor 1 (Rattus norvegicus) (UniProt Q923Y9); test: Efficacy at rat TAAR1 expressed in HEK293 cells assessed as stimulation of cAMP production at 10 uM relative to 3-iodothyronamine
[5] = target: Trace amine-associated receptor 1 (Mus musculus) (UniProt Q923Y8); test: Antagonist activity at mouse TAAR1 expressed in HEK293 cells at 10 uM assessed as inhibition of 3-iodothyronamine-induced cAMP production; parameters: scale not given: the % may be the effect or the level left
How it was run: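 Cells harvested in Krebs-Ringer-HEPES, preincubated 20-30 min with 200 µM IBMX, then exposed 1 h at 37 °C in KRH with 133 µM IBMX plus test compound at 10 µM (DMSO vehicle; forskolin 10 µM control). Cells lysed by boiling; cAMP measured by enzyme-fragment-complementation luminescence.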

Sequence of Trace amine-associated receptor 1 (Rattus norvegicus, UniProt Q923Y9) (Q923Y9 whole entry): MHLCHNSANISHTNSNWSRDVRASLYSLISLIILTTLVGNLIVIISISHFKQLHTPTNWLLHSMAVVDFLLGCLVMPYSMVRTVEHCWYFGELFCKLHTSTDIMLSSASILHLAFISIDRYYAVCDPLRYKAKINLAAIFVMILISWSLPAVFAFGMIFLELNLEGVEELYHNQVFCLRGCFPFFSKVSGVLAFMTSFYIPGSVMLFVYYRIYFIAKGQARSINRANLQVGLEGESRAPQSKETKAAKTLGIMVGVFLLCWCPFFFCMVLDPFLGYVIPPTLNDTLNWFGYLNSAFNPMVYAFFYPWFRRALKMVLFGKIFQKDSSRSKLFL
Sequence of Trace amine-associated receptor 1 (Rattus norvegicus) (Q923Y9 whole entry): as above
Sequence of Trace amine-associated receptor 1 (Mus musculus) (Q923Y8 whole entry, the tested form may be a part): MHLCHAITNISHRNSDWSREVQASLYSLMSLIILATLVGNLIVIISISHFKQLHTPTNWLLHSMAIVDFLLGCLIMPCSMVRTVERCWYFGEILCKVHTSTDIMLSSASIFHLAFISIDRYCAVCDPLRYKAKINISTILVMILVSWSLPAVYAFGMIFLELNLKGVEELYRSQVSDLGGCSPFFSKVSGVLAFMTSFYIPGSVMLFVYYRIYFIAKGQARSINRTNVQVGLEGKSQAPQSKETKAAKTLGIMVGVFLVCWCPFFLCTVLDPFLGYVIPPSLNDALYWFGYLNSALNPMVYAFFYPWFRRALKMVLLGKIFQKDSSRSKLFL
Sequence of Trace amine-associated receptor 1 (Mus musculus, UniProt Q923Y8) (Q923Y8 whole entry): as the sequence (Q923Y8 whole entry, the tested form may be a part) above

| Structure (SMILES) | Emax [1] [%] | pEC50 [2] | pEC50 [3] | Emax [4] [%] | Activity [5] [%] |
| --- | --- | --- | --- | --- | --- |
| C#CC(CN)c1ccc(Oc2ccccc2)cc1 (configuration not stated) | 79 | 6.03 | 7.39 | 105 | – |
| NCC(c1ccccc1)c1cccc(Oc2ccccc2)c1 (configuration not stated) | 15 | < 6.00 | 7.72 | 131 | – |
| NCC(c1ccccc1)c1ccc(Oc2ccccc2)cc1 (configuration not stated) | 35 | < 6.00 | 7.55 | 103 | – |
| NCC(Cc1ccccc1)c1ccc(Oc2ccccc2)cc1 (configuration not stated) | 31 | < 6.00 | 6.85 | 92 | – |
| NCC(c1ccccc1)c1ccc(Oc2ccccc2)c2ccccc12 (configuration not stated) | 0 | < 6.00 | 7.28 | 100 | – |
| CC(CN)c1ccc(Oc2ccccc2)cc1 (configuration not stated) | 72 | < 6.00 | 6.60 | 94 | – |
| NCCc1ccc(Oc2ccccc2)cc1 | 85 | 6.38 | 7.20 | 93 | – |
| NCC(C#Cc1ccccc1)c1ccc(Oc2ccccc2)cc1 (configuration not stated) | 2 | < 6.00 | 7.21 | 119 | – |
| NCCc1ccc(Oc2ccccc2)c2ccccc12 | 104 | 7.00 | 7.59 | 113 | – |
| COc1ccc(C(CN)c2ccccc2)c2ccccc12 (configuration not stated) | 14 | < 6.00 | 6.57 | 71 | – |
| CN(C)CCCNC(=O)c1ccc(Oc2ccccc2)cc1 | 0 | < 6.00 | < 6.00 | 2 | – |
| NCC(c1ccccc1)c1ccc(O)c2ccccc12 (configuration not stated) | 14 | < 6.00 | 6.15 | 89 | – |
| CC(C)(CN)c1ccc(Oc2ccccc2)cc1 | 18 | < 6.00 | < 6.00 | 13 | – |
| NCCc1ccc(Oc2ccc(O)cc2)c(I)c1 | 100 | 6.50 | 7.48 | 100 | 30 |
